According to ChEMBL document CHEMBL1149307, “Potent and selective farnesyl transferase inhibitors” (J Med Chem, 2004):

Assays:
[1] = Inhibition of Sprague-Dawley rat brain GGTI by continuous fluorescence assay
Summary of the method: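 GGT-I source: rat brain cytosol (male Sprague–Dawley, 100 000g supernatant). Buffer: 50 mM Tris-HCl pH 7.5, 5 mM MgCl2, 10 μM ZnCl2, 5 mM DTT, 0.01% dodecyl maltoside, 5.4 mg/mL protein, 4 μM dansyl-GCVLL, 10 μM GGPP. Incubated at 25 °C; fluorescence followed for 10 min at ex 340/em 505 nm. IC50 taken from sigmoid fit of rate against inhibitor concentration.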

[2] = Inhibition of Sprague-Dawley rat brain FTase by continuous fluorescence assay
Summary of the method: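 Enzyme source: cytosolic fraction (100 000g supernatant) of brains from male Sprague–Dawley rats aged 9–10 weeks, kept at -80 °C. Reaction: 50 mM Tris-HCl pH 7.5, 5 mM MgCl2, 10 μM ZnCl2, 5 mM DTT, 0.01% n-dodecyl-β-D-maltoside, 5.4 mg/mL cytosolic protein, 1.3 μM dansyl-CVIM, 25 μM FPP. Run at 25 °C, fluorescence (ex 340/em 505 nm) recorded 10 min. IC50 obtained by fitting ΔF/Δt versus inhibitor concentration.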

[3] = test system: L1210; assay: Growth inhibition of mouse L1210 cells by MTT assay after 72 hrs; type: functional, cell-based; conditions: L1210, 72 h
Summary of the method: (§1)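 Cells (H-Ras-transformed NIH3T3 fibroblasts; K-Ras-transformed DLD-1 colon adenocarcinoma; L-1210 leukaemia) grown in RPMI + 10% fetal calf serum. Seeded and allowed to grow 24 h, then exposed to a range of inhibitor concentrations for 72 h, 1% DMSO final. Growth read by colorimetric MTT assay; EC50 derived.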

[4] = test system: DLD-1; assay: Growth inhibition of human DLD1 cells by MTT assay after 72 hrs; type: functional, cell-based; conditions: DLD-1, 72 h; summary of the method: as §1
[5] = test system: NIH3T3; assay: Growth inhibition of H-Ras transformed […] cells by MTT assay after 72 hrs; type: functional, cell-based; conditions: Mus musculus, NIH3T3, 72 h; summary of the method: as §1

SMILES	IC50 [1]	IC50 [2]	EC50 [3]	EC50 [4]	EC50 [5]
CSCC[C@H](NC(=O)c1ccc(NC(=O)[C@@H](N)CS)cc1)C(=O)O	> 100 nM	72 nM			
CSCC[C@H](NC(=O)[C@H](Cc1ccccc1)NC[C@@H](NC[C@@H](N)CS)C(C)C)C(=O)O	> 5000 nM	34 nM			
COC(=O)[C@H](CCSC)N(C(=O)c1ccccc1)C1CCN(C(=O)C(N)CS)CC1 (stereo partly specified)	> 100 nM	22.8 nM	> 10000 nM	18100 nM	
COC(=O)[C@H](CCSC)N(C(=O)c1ccccc1)C1CCN(Cc2cncn2Cc2ccccc2)CC1		397 nM			
N#Cc1ccc(Cn2cncc2CN2CCC(N(C(=O)c3ccccc3)[C@@H](Cc3ccccc3)C(=O)O)CC2)cc1	> 2000 nM	54.1 nM			
CCC(C)[C@@H](C(=O)OC)N(C(=O)c1ccccc1)C1CCN(Cc2cncn2Cc2ccc(C#N)cc2)CC1 (stereo partly specified)	> 2000 nM	32.7 nM			
COC(=O)[C@H](Cc1ccccc1)N(C(=O)c1ccccc1)C1CCN(Cc2cncn2Cc2ccc(C#N)cc2)CC1	> 2000 nM	22 nM			
CC(C)C[C@H](NC(=O)c1ccc(NC(=O)[C@@H](N)CS)cc1-c1ccccc1)C(=O)O	12.4 nM	56.2 nM			
COC(=O)[C@H](CCSC)N(C(=O)c1ccccc1)C1CCN(Cc2cncn2Cc2ccc(C(F)(F)F)cc2)CC1		43.9 nM			

Further lines, with some results ahead:

IC50 [1]	IC50 [2]	EC50 [3]	EC50 [4]	SMILES	EC50 [5]
	575 nM			COC(=O)[C@H](CCSC)N(C(=O)c1ccccc1)C1CCN(Cc2cncn2Cc2ccc(OC)cc2)CC1	
> 2000 nM	10 nM			CSCC[C@@H](C(=O)O)N(C(=O)c1ccccc1)C1CCN(Cc2cncn2Cc2ccc(C#N)cc2)CC1	
	600 nM			COC(=O)[C@H](CCSC)N(C(=O)c1ccccc1)C1CCN(Cc2cncn2Cc2ccc(C)cc2)CC1	
> 2000 nM	2.35 nM	> 5000 nM	12900 nM	COC(=O)[C@H](CCSC)N(Cc1ccccc1)C1CCN(Cc2cncn2Cc2ccc(C#N)cc2)CC1	
> 2000 nM	4.6 nM	20 nM	9200 nM	COC(=O)[C@H](CCSC)N(C(=O)c1ccccc1)C1CCN(Cc2cncn2Cc2ccc(C#N)cc2)CC1	1330 nM
